High-throughput results from PubChem BioAssay.
This is a sample that favours compounds with a hit; in the whole collection about 2.5% have one here.
SENP8 block-1 – SENP8 protease inhibition. Q96LD8. purified SENP8, Z-RLRGG-aminoluciferin cleavage, luminescence. inhibition, % at 10 µM. 330,000 tested, 1.2% active. AID 2540; in the data active = inhibition above about 50%
SENP8 block-2 – inhibitors of human SENP8 protease. recombinant SENP8, Nedd8 substrate fluorescence. 360,000 tested, 0.64% active. AID 602440. inhibition, % at 20 µM. Q96LD8; in the data active = inhibition mostly above about 40%, no sharp cut-off; inactive = mostly below about 27%
SENP6 block – inhibitors of human SENP6 protease; Q9GZR1; Recombinant SENP6 catalytic domain, aminoluciferin luminescence; inhibition, % at 10 µM; 330,000 tested, 1.8% active;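 active = inhibition above about 50% at the single tested dose, limit read from the data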;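 also: plate controls were DMSO wells with enzyme for no effect and DMSO wells lacking enzyme for full effect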
Target sequence (Q9GZR1 628-1112 limits assumed): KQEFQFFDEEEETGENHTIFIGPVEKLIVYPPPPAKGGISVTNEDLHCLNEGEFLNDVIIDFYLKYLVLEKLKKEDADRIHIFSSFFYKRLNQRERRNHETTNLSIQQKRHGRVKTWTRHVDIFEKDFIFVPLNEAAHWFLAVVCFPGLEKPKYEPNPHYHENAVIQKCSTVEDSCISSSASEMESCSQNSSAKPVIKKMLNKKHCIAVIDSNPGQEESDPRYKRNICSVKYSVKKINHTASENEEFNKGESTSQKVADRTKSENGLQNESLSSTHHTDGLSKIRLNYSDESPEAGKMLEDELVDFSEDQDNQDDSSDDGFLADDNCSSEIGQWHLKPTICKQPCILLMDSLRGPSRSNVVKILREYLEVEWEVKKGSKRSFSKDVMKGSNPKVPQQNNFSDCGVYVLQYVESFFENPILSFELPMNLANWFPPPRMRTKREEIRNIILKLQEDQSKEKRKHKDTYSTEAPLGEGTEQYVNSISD
SENP1 FRET inh – blocks the human SENP1 SUMO protease catalytic domain; Q9P0U3; recombinant SENP1 catalytic domain, CyPet-SUMO1-YPet FRET cleavage; inhibition, % at 10 µM; 360,000 tested, 0.21% active; AID 624204;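 active = inhibition at least 30% at 10 µM, raw YFP signal under a set limit, fluorescence ratio 0.5 to 1.5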;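 also: 0% = enzyme with DMSO and 100% = no enzyme wells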
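Test system: recombinant human SENP1 catalytic domain, His6-tagged / Medium: pH 8 Tris buffer with EDTA, NaCl, BME, BSA, NP40, catalase / Also added: SUMO1 FRET substrate flanked by Cypet and Ypet, 25 nM / Times: 50 min reaction at room temperature / Signal: FRET, CFP and YFP emission / Control set: no-enzyme low control and enzyme-plus-DMSO high control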
SENP7 block – inhibitors of human SENP7 protease; Q9BQF6; recombinant SENP7, Z-RLRGG-aminoluciferin luminescence, 40 min; inhibition, % at 5 µM; 330,000 tested, 1.5% active;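 active = inhibition above about 50% at the single test dose, limit read from the data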;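 also: plate controls were DMSO with enzyme for no effect and no enzyme buffer wells for full effect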
SENP8 conf – SENP8 (human) inhibition, single concentration confirmation. AID 624319. inhibition, % at 25 µM. 1,400 tested, 15% active. shares compounds with SENP8 block-2. purified SENP8, Nedd8-AMC/pro-Nedd8 cleavage fluorescence, 30 min; in the data active = inhibition mostly above about 39%, no sharp cut-off; inactive = mostly below about 34%
Numbers without * were called inactive; x = no result shown.

SMILES	SENP8 block-1	SENP8 block-2	SENP6 block	SENP1 FRET inh	SENP7 block	SENP8 conf
CCN(C(=O)c1cn(C)c(=O)c2cc(OC)c(OC)cc12)c1cc(OC)ccc1OC	-1	43*	-13	1	0	13
COc1ccc(CCNC(=O)CSc2nc(=O)n3cc(C)ccc3n2)cc1OC	3	62*	-9	1	4	25
COC(=O)CC(c1ccc(OC)c(OC)c1)c1ccc(OC)c(OC)c1	-3	3	2	0	10	x
CN(CC(=O)N1CCN(c2ccccc2)CC1)C1CCCc2ccccc21 (centres undefined)	4	7	-1	-1	-1	x
CC1CN(N=Cc2ccc([N+](=O)[O-])o2)C(=N)O1 (centres undefined)	x	48*	x	-2	x	29
O=[N+]([O-])c1ccc(N2CCCC2)cc1NC(c1ccccc1)c1ccccc1	-3	56*	-3	2	2	8
COc1ccccc1C(=O)N1CCN(S(=O)(=O)c2ccccc2)CC1	-6	46*	-12	-1	2	20
O=C(CCc1nnc(CCc2c[nH]c3ccccc23)o1)NC1CCC1	-11	4	-1	0	-3	x
O=C(NC1CCCCC1)C(c1ccco1)N(CCc1ccccc1)C(=O)C(F)(F)F (centres undefined)	2	45*	-11	-1	0	20
COC(=O)c1nn(-c2ccc(OC)cc2)c(=O)cc1NN	1	57*	-10	3	7	9
Cc1cc(C)n(-c2ccc(C(=O)N3CCN(S(=O)(=O)c4ccc(Br)cc4Cl)CC3)cc2)n1	x	42*	x	3	x	8
OCCCNCc1ccc(N(c2ccccc2)c2ccccc2)cc1	5	3	-8	2	-4	x
NS(=O)(=O)c1ccc(S(=O)(=O)N2CCN(C3CCCC3)CC2)cc1	-11	11	-21	0	-8	x
Cc1c(C(C)(C)C)s/c(=N/S(=O)(=O)c2ccccc2)n1C	-11	11	-10	-1	3	x
CCOC(=O)N1CCN(C(=O)Nc2ccc(NC(=O)N3CCN(C(=O)OCC)CC3)cc2)CC1	5	11	-24	0	-9	x
COc1ccc(C(C(=O)NC(C)(C)C)N(C(=O)CCC(=O)Nc2cc(C)on2)c2ccc(C)c(C)c2)cc1 (centres undefined)	4	9	7	3	1	x
Cc1nc([N+](=O)[O-])c(Br)n1CC(=O)c1ccc(Cl)cc1	7	42*	8	3	5	12
CC(C)NC(=O)c1nc2c(nnn2Cc2cccc(Cl)c2)c(=O)[nH]1	5	3	-15	-11	-8	x
COc1ccc(CNC(=O)C[C@H]2C[C@H](C(=O)N3CCCCC3)[C@@]3(C)c4[nH]c5cc(CCC(=O)N(C)C)ccc5c4CCN3C2=O)cc1OC	x	5	x	-3	4	x
C=CCNC(=S)NN=C1CCC(c2ccccc2)CC1 (centres undefined)	15	45*	10	1	-3	18
Cc1cc(Cl)ccc1NC(=O)CCC(=O)N/N=C/c1cc([N+](=O)[O-])ccc1O	2	17	9	2	-3	x
Cc1ccc(NC(=O)CSCC(=O)Nc2nnc(C)s2)cc1	-11	9	-1	1	0	x
CC(C)(C)c1ccc2c(c1)OC(C(=O)N/N=C/c1ccc([N+](=O)[O-])o1)CO2 (centres undefined)	2	44*	2	-50	10	15
Cc1cccc(C)c1NC(=O)Cn1nc(-c2ccc(Cl)s2)ccc1=O	-7	-86	3	2	-5	x
Cc1ccc(S(=O)(=O)N2CCN(CC(=O)Nc3ccccc3C(=O)NC3CC3)CC2)cc1	7	12	-8	-1	5	x
SMILES	SENP8 block-1	SENP8 block-2	SENP6 block	SENP1 FRET inh	SENP7 block	SENP8 conf
COCCNC(=S)N/N=C/c1ccc([N+](=O)[O-])cc1	-7	43*	-21	0	-3	23
Cc1ccc(C2=N/C(=C\c3cccs3)C(=O)N2Nc2ccccc2)cc1	4	42*	-1	-23	-4	31
Cc1ccc(NC(=S)N/N=C/c2ccc(OCCC(C)C)cc2)c(C)c1	-10	41*	-13	-1	-8	18
O=c1c(N2CCOCC2)nsnc1N1CCOCC1	-6	49*	4	2	1	25
O=C1CC(CC(=O)N/N=C/c2ccccc2[N+](=O)[O-])=NN1	0	40*	11	0	11	13
Cc1ccc(C(C)NC(=O)c2cc3ccccc3oc2=O)cc1C (centres undefined)	22	-54	14	-1	-2	x
O=c1[nH]c(=O)n2c(c1-c1ccccc1)OC(CBr)C2 (centres undefined)	x	1	x	1	x	x
CC(C)=CCc1cc([C@@H]2COc3c(ccc4c3C=CC(C)(C)O4)C2)c(O)cc1O	-1	48*	-9	-4	4	24
OC(COc1ccc(CNCCc2ccccc2F)cc1)CN1CCCCC1 (centres undefined)	-6	18	-3	0	-5	x
COc1cc2c(cc1OC)C(=O)N(C)CC2	-1	42*	3	2	5	3
O=C(Nc1cccnc1)c1ccc([N+](=O)[O-])s1	3	43*	10	3	10	30
Cc1ccc(OCCCC(=O)NC2CCCCC2)cc1	-1	8	-1	-3	-4	x
CCCCn1c(O)c(N=Nc2ccccn2)c2ccccc21	-9	8	-10	20	5	x
CN(C)c1ccc(NC(=O)c2ccc(Cn3cc([N+](=O)[O-])cn3)cc2)cc1	7	44*	-10	6	2	39
Cc1nnc(Sc2cc(NCCCO)c([N+](=O)[O-])c3nonc23)s1	x	75*	x	-9	x	6
CNc1ccc([N+](=O)[O-])cc1-c1nc2ccccc2[nH]c1=O	7	42*	0	6	-10	15
CSc1nncc(/C(C)=N\Nc2ccccc2C)n1	4	54*	-3	-1	11	15
Cc1ccc(C(C#N)c2ccc3c(C(F)(F)F)cc(C(F)(F)F)nc3n2)cc1 (centres undefined)	6	43*	-22	-6	-3	11
O=c1c(N2CCOCC2)coc2ccccc12	-2	-1	-6	1	0	x
O=C(O)c1ccc(NS(=O)(=O)c2cccc(C(=O)Nc3cccc(C(=O)O)c3)c2)cc1	8	19	0	1	7	x
Cc1cc(OC(C)C(=O)N2CCN(c3ccc(F)cc3)CC2)c2c(C)cc(=O)oc2c1 (centres undefined)	-2	-41	2	-1	2	x
COCCCNC(=O)c1ccc2c(c1)OCO2	-2	45*	1	2	5	12
Cc1ccc(C(=O)NCCn2c(N)c(C#N)c3nc4ccccc4nc32)cc1	10	-272	43	-28	34	x
COc1ccc(/C=N/Nc2nnc(C)n2N)cc1OC	-5	41*	10	2	0	18
